The subject of series [1] is Rattus norvegicus. Kind of series: Depression of motor activity in Wistar rat at 50 mg/kg, ip after 1 to 5 hrs. It is filed as functional, organism-based. The arrangement: dose 50 mg/kg. Put shortly:
(§1)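 Male Wistar rats (175–225 g) dosed ip (vehicle dilute NaH2PO4 in water). Gross behaviour observed; respiratory rate, heart rate, rectal temperature and pupil size measured. Three treated rats per dose compared with one control.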

Series [2] concerns Rattus norvegicus. Kind of series: Increase in pupil size in Wistar rat at 50 mg/kg, ip. The series is classed as functional, organism-based. Also noted: dose 50 mg/kg. In short, it runs like this: as §1
The subject of series [3] is Rattus norvegicus. The series can be described thus: Reduction in heart rate in Wistar rat at 50 mg/kg, ip. The series is classed as functional, organism-based. Also noted: dose 50 mg/kg. Put shortly: as §1
Series [4] can be described thus: Acute toxicity in ip dosed Swiss-Webster mouse administered as single dose after 7 days. The series is classed as organism-based. The conditions noted are these: in vivo. In short, it runs like this:
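Mice given a single ip dose at each of four dose levels; lethality followed over 7 days; LD50 with 95% confidence limits estimated by the method of Weil. Compounds dissolved in minimal 1.5 M NaH2PO4, diluted with water; haloperidol in minimal 50% (w/v) tartaric acid-water.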

In series [5] the test system is Rattus norvegicus. Kind of series: Reduction in respiratory rate in Wistar rat at 50 mg/kg, ip. The series is classed as functional, organism-based. Also noted: dose 50 mg/kg. Put shortly:
as §1

The test system of series [6] is Mus musculus. The series can be described thus: Depression of spontaneous motor activity in ip dosed Swiss-Webster mouse by photocell cage test relative to control. The series is classed as functional, organism-based. Put shortly:
(§2)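 Compound was dissolved in minimal 1.5 M NaH2PO4, diluted with water and given ip. Two mice given the same dose went into each of three photocell actophotometer cages 10 min after the rotarod test started. Counts were taken over 15 min, starting 5 min after placement. A factorial design across cages cancelled differences between units. Results were given as % of control, with significance by Student's t test (p < 0.05).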

Series [7] has as its system Mus musculus. Kind of series: Depression of forced motor activity in Swiss-Webster mouse at 50 mg/kg, ip after 30 mins by rotarod test relative to control. The series is classed as functional. The following applies: route intraperitoneal. Put shortly:
(§3)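 Mice were dosed ip with vehicle or compound dissolved in a minimum of 1.5 M NaH2PO4 and diluted with water. On the rotarod, speed was 4 rpm for 30 sec, then 6 rpm for 30 sec, then increased every 30 sec up to a maximum of 50 rpm until the fall. Each mouse had four trials, two per day on two consecutive days, spaced 4–6 hr apart. The fourth trial was run 30 min after dosing. The read-out was trial time (sec) as % of control, with significance by Student's t test (p < 0.05).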
In general terms: The rotarod test checks motor coordination on a turning rod.

Series [8] has as its system Rattus norvegicus. The series can be described thus: Reduction in body temperature in Wistar rat at 50 mg/kg, ip relative to control. It is filed as functional. The following applies: route intraperitoneal. Put shortly:
as §1

Series [9] relates to Mus musculus. Kind of series: Depression of forced motor activity in Swiss-Webster mouse at 100 mg/kg, ip after 30 mins by rotarod test relative to control. It is filed as functional. The following applies: route intraperitoneal. Put shortly: (§4)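 Rotarod in mice: rod at 4 rpm for 30 sec, 6 rpm next 30 sec, then stepped up every 30 sec (max 50 rpm) until fall. Six mice at a time, four trials (two per day, 4–6 hr apart, two consecutive days); vehicle or compound ip 30 min before fourth trial. Time on rod as % of control; Student's t test, p < 0.05.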

For series [10], the system named is Mus musculus. The series can be described thus: Depression of forced motor activity in Swiss-Webster mouse at 25 mg/kg, ip after 30 mins by rotarod test relative to control. The series is classed as functional. The conditions noted are these: route intraperitoneal. Put shortly:
as §3

The test system of series [11] is Mus musculus. The series can be described thus: Depression of spontaneous motor activity in Swiss-Webster mouse at 50 mg/kg, ip by photocell cage test relative to control. The series is classed as functional. The following applies: route intraperitoneal. Put shortly: as §2
For series [12], the system named is Mus musculus. The series can be described thus: Depression of forced motor activity in ip dosed Swiss-Webster mouse after 30 mins by rotarod test relative to control. The series is classed as functional, organism-based. Put shortly: as §3
The subject of series [13] is Rattus norvegicus. The series can be described thus: Reduction in ptosis in Wistar rat at 50 mg/kg, ip after 1 to 5 hrs. It is filed as functional, organism-based. Also noted: dose 50 mg/kg. In short, it runs like this: as §1
In series [14] the test system is Mus musculus. Kind of series: Depression of spontaneous motor activity in Swiss-Webster mouse at 25 mg/kg, ip by photocell cage test relative to control. It is filed as functional. The conditions noted are these: route intraperitoneal. In short, it runs like this:
as §2

The test system of series [15] is Mus musculus. Kind of series: Depression of spontaneous motor activity in Swiss-Webster mouse at 100 mg/kg, ip by photocell cage test relative to control. The following applies: route intraperitoneal. It is filed as functional. Put shortly:
(§5)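 Spontaneous activity in three photocell cages: two mice given the same ip dose placed per cage 10 min after rotarod start; 15-min count begun 5 min after placement. Each dose run in factorial design across all three cages to offset unit sensitivity. Counts expressed as % of control; Student's t test, p < 0.05.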

In series [16] the test system is Mus musculus. The series can be described thus: Depression of forced motor activity in Swiss-Webster mouse at 12.5 mg/kg, ip after 30 mins by rotarod test relative to control. It is filed as functional. The following applies: route intraperitoneal. Put shortly:
as §3

The test system of series [17] is Mus musculus. The series can be described thus: Depression of spontaneous motor activity in Swiss-Webster mouse at 12.5 mg/kg, ip by photocell cage test relative to control. The series is classed as functional. The conditions noted are these: route intraperitoneal. In short, it runs like this: as §2
Series [18] relates to Mus musculus. Kind of series: Depression of forced motor activity in Swiss-Webster mouse at 10 mg/kg, ip after 30 mins by rotarod test relative to control. The series is classed as functional. The following applies: route intraperitoneal. Put shortly:
as §4

In series [19] the test system is Rattus norvegicus. Kind of series: Increase in motor activity in Wistar rat at 5 to 30 mg/kg, ip. It is filed as functional, organism-based. In short, it runs like this: as §1
Series [20] deals with Mus musculus. The series can be described thus: Depression of forced motor activity in Swiss-Webster mouse at 5 mg/kg, ip after 30 mins by rotarod test relative to control. The series is classed as functional. The conditions noted are these: route intraperitoneal. Put shortly:
as §4

Series [21] has as its system Mus musculus. The series can be described thus: Depression of spontaneous motor activity in Swiss-Webster mouse at 5 mg/kg, ip by photocell cage test relative to control. It is filed as functional. The conditions noted are these: route intraperitoneal. Put shortly:
as §5

The test system of series [22] is Mus musculus. The series can be described thus: Depression of spontaneous motor activity in Swiss-Webster mouse at 10 mg/kg, ip by photocell cage test relative to control. The series is classed as functional. The conditions noted are these: route intraperitoneal. Put shortly: as §5
For series [23], the species on record is Rattus norvegicus. The series can be described thus: Reduction in respiration rate in Wistar rat. The series is classed as functional, organism-based. In short, it runs like this: as §1
For series [24], the species on record is Rattus norvegicus. Kind of series: Increase in heart rate in Wistar rat. The series is classed as functional, organism-based. Put shortly: as §1

For orientation: LD50 means the dose expected to kill half of the subjects tested.

The structures appear in SMILES notation. Activity calls are given as the source filed them. The rule behind the calls is not given here.

For `O[C@]1(c2ccc(Cl)cc2)CCN2CCCCC2C1` (some centres not stated), the outcome in [1], in series [2], in series [3], in series [5] and in [13] was Active. The same compound had a 50% lethal dose (LD50) at 168 h in series [4] of 229 mg/kg. The Activity entry in [6] was “Dose-dependent effect”; in [7] it was 26.7%; in series [9], 9.7%; in series [10], 71.3%; in [11], 18.1%; in [12], “Dose-dependent effect”. The Activity is given as 19.4% in [14] and 2.6% in series [15]. Moreover, in [8], the T turned out to be 1 °C.

As to `O[C@]1(c2ccc(C(F)(F)F)cc2)CCN2CCCCC2C1` (single isomer, unassigned), the 50% lethal dose (LD50) at 168 h in series [4] was determined as 125 mg/kg. The Activity result in [6] was “Dose-dependent effect”; in series [7], 31.5%; in series [16], 115.2%; in [10], 100.6%; in series [11], 17.5%; in series [17], 90%. The compound further showed an Activity in series [14] of 39.3%.

As for `O[C@]1(c2cccc(Cl)c2)CCN2CCCCC2C1` (single isomer, unassigned), the median lethal dose (LD50) at 168 h in series [4] came to 134 mg/kg. The Activity in series [7] was 34.3%; in series [16], 88.6%; in series [10], 83.6%; in [11], 74.3%; in series [14], 89.9%.

With `O[C@]1(c2cccc(C(F)(F)F)c2)CCN2CCCCC2C1` (single isomer, unassigned), the LD50 at 168 h in [4] is 137 mg/kg. The Activity entry in series [6] was “Dose-dependent effect”; in series [7], 56.6%; in series [16], 107.2%; in [10], 98.1%; in series [11] it was 35.4%; in series [17], 70.3%. In series [14], this compound displayed an Activity of 45.1%.

`O[C@@]1(c2ccc(Cl)cc2)CCN2CCCCC2C1` (single isomer, unassigned) showed an LD50 at 168 h in [4] of 67.5 mg/kg. Further, the Activity in [18] is on record as 101.9%; in [20] it was 105.9%; in series [21] it was 526.8%; in series [22], 439.6%; in [10], 87.6%; in series [14], 22.5%. Besides, in [19], the result was inactive. Besides, the result in series [23] and in [24] was Active.
